# Tests used:
# [1] = Cell cycle arrest in human TY82 cells assessed as accumulation at G2/M phase at 3 uM after 24 hrs by DAPI staining based assay (reference value: 9%); type: functional
# [2] = Cell cycle arrest in human TY82 cells assessed as accumulation at sub-G1 phase at 1 uM after 24 hrs by DAPI staining based assay (reference value: 6%); type: functional
# [3] = target: ATPase family AAA domain-containing protein 2B (Homo sapiens) (UniProt Q9ULI0); assay: Inhibition of human partial length ATAD2B (Q955 to R1082 residues) expressed in bacterial expression system assessed as residual activity at 500 nM relative to control by BROMOscan assay
# [4] = target: Bromodomain-containing protein 1 (Homo sapiens) (UniProt O95696); assay: Inhibition of human partial length BRD1 (E556 to A688 residues) expressed in bacterial expression system assessed as residual activity at 500 nM relative to control by BROMOscan assay
# [5] = target: Bromodomain-containing protein 2 (Homo sapiens) (UniProt P25440); assay: Inhibition of human partial length BRD2 BD1 (K71 to N194 residues) expressed in bacterial expression system assessed as residual activity at 500 nM relative to control by BROMOscan assay
# [6] = target: Histone acetyltransferase p300 (Homo sapiens) (UniProt Q09472); assay: Inhibition of human partial length EP300 (A1040 to G1161 residues) expressed in bacterial expression system assessed as residual activity at 500 nM relative to control by BROMOscan assay
# [7] = Cell cycle arrest in human TY82 cells assessed as accumulation at G1 phase at 10 uM after 24 hrs by DAPI staining based assay (reference value: 73%); type: functional
# [8] = Cell cycle arrest in human TY82 cells assessed as accumulation at sub-G1 phase at 10 uM after 24 hrs by DAPI staining based assay (reference value: 6%); type: functional
# [9] = target: Bromodomain-containing protein 9 (Homo sapiens) (UniProt Q9H8M2); assay: Inhibition of human partial length BRD9 (R130 to V259 residues) expressed in bacterial expression system assessed as residual activity at 500 nM relative to control by BROMOscan assay
# [10] = target: CREB-binding protein (Homo sapiens) (UniProt Q92793); assay: Inhibition of human partial length CREBBP (R1081 to G1197 residues) expressed in bacterial expression system assessed as residual activity at 500 nM relative to control by BROMOscan assay
# [11] = Cell cycle arrest in human TY82 cells assessed as accumulation at G2/M phase at 1 uM after 24 hrs by DAPI staining based assay (reference value: 9%); type: functional
# [12] = Cell cycle arrest in human TY82 cells assessed as accumulation at G1 phase at 3 uM after 24 hrs by DAPI staining based assay (reference value: 73%); type: functional
# [13] = Cell cycle arrest in human TY82 cells assessed as accumulation at G2/M phase at 10 uM after 24 hrs by DAPI staining based assay (reference value: 9%); type: functional
# [14] = target: Transcription initiation factor TFIID subunit 1 (Homo sapiens) (UniProt P21675); assay: Inhibition of human partial length TAF1 BD2 (D1521 to D1656 residues) expressed in bacterial expression system assessed as residual activity at 500 nM relative to control by BROMOscan assay
# [15] = target: ATPase family AAA domain-containing protein 2 (Homo sapiens) (UniProt Q6PL18); assay: Inhibition of human partial length ATAD2A (Q981 to R1108 residues) expressed in bacterial expression system assessed as residual activity at 500 nM relative to control by BROMOscan assay
# [16] = target: Protein polybromo-1 (Homo sapiens) (UniProt Q86U86); assay: Inhibition of human partial length PBRM1 BD2 (S178 to E291 residues) expressed in bacterial expression system assessed as residual activity at 500 nM relative to control by BROMOscan assay
# [17] = Cell cycle arrest in human TY82 cells assessed as accumulation at S phase at 10 uM after 24 hrs by DAPI staining based assay (reference value: 11%); type: functional
# [18] = target: Bromodomain-containing protein 2 (Homo sapiens) (UniProt P25440); assay: Inhibition of human partial length BRD2 BD2 (E348 to D455 residues) expressed in bacterial expression system assessed as residual activity at 500 nM relative to control by BROMOscan assay
# [19] = target: Bromodomain adjacent to zinc finger domain protein 2A (Homo sapiens) (UniProt Q9UIF9); assay: Inhibition of human partial length BAZ2A (M1792 to L1905 residues) expressed in bacterial expression system assessed as residual activity at 500 nM relative to control by BROMOscan assay
# [20] = target: Bromodomain-containing protein 4 (Homo sapiens, UniProt O60885); assay: Inhibition of human partial length BRD4 BD1 (N44 to E168 residues) expressed in bacterial expression system assessed as residual activity at 500 nM relative to control by BROMOscan assay
# [21] = Cell cycle arrest in human TY82 cells assessed as accumulation at G1 phase at 1 uM after 24 hrs by DAPI staining based assay (reference value: 73%); type: functional
# Rattus norvegicus = assay: Half life in rat at 20 mg/kg, po; type: ADME, organism-based; conditions: in vivo
# How it was run: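 Rat pharmacokinetics with single intravenous (2 mg/kg) or oral (5 or 20 mg/kg) dosing. Terminal half-life is reported in hours.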
# [22] = Cell cycle arrest in human TY82 cells assessed as accumulation at S phase at 3 uM after 24 hrs by DAPI staining based assay (reference value: 11%); type: functional
# [23] = target: Chromatin remodeling regulator CECR2 (Homo sapiens) (UniProt Q9BXF3); assay: Inhibition of human partial length CECR2 (P423 to D543 residues) expressed in bacterial expression system assessed as residual activity at 500 nM relative to control by BROMOscan assay
# [24] = Cell cycle arrest in human TY82 cells assessed as accumulation at S phase at 1 uM after 24 hrs by DAPI staining based assay (reference value: 11%); type: functional
# [25] = Antiproliferative activity against human TY82 cells; type: functional, cell-based
# [26] = target: SWI/SNF-related matrix-associated actin-dependent regulator of chromatin subfamily A member 2 (Homo sapiens) (UniProt P51531); assay: Inhibition of human partial length SMARCA2 (S1377 to Q1486 residues) expressed in bacterial expression system assessed as residual activity at 500 nM relative to control by BROMOscan assay
# [27] = Stability in human liver microsomes assessed as parent compound remaining after 30 mins; type: ADME, microsome; conditions: read-out: Stability
# How it was run: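 Incubated in vitro with mouse, rat or human liver microsomes for 30 minutes. Result expressed as percent of parent compound remaining.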
# [28] = target: Transcription intermediary factor 1-alpha (Homo sapiens) (UniProt O15164); assay: Inhibition of human partial length TRIM24-phd-bromo (P790 to P977 residues) expressed in bacterial expression system assessed as residual activity at 500 nM relative to control by BROMOscan assay
# Sequence of Bromodomain-containing protein 2 (Homo sapiens) (P25440 whole entry, looked up, the tested form may be a part): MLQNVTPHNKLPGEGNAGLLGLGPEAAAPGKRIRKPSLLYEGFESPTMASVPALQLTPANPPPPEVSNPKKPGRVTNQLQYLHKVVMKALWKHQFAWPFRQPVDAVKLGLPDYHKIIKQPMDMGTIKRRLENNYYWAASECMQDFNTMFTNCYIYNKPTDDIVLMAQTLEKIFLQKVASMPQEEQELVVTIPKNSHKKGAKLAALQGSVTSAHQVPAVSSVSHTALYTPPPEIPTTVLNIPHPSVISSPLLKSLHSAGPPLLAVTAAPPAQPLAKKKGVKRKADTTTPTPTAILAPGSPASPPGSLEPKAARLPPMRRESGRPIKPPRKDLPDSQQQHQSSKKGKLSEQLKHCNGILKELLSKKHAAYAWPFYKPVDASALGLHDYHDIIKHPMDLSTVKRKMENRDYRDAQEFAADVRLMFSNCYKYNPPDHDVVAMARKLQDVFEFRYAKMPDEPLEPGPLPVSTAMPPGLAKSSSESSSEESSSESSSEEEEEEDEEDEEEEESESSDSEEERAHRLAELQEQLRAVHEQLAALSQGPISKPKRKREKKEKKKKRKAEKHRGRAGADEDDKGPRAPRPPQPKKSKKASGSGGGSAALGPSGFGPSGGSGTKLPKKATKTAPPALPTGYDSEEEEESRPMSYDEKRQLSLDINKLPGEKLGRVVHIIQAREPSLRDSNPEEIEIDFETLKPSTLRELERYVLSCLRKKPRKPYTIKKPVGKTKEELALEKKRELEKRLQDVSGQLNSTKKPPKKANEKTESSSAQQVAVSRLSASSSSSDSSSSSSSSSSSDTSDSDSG
# Sequence of Bromodomain-containing protein 1 (Homo sapiens) (O95696 whole entry, the tested form may be a part): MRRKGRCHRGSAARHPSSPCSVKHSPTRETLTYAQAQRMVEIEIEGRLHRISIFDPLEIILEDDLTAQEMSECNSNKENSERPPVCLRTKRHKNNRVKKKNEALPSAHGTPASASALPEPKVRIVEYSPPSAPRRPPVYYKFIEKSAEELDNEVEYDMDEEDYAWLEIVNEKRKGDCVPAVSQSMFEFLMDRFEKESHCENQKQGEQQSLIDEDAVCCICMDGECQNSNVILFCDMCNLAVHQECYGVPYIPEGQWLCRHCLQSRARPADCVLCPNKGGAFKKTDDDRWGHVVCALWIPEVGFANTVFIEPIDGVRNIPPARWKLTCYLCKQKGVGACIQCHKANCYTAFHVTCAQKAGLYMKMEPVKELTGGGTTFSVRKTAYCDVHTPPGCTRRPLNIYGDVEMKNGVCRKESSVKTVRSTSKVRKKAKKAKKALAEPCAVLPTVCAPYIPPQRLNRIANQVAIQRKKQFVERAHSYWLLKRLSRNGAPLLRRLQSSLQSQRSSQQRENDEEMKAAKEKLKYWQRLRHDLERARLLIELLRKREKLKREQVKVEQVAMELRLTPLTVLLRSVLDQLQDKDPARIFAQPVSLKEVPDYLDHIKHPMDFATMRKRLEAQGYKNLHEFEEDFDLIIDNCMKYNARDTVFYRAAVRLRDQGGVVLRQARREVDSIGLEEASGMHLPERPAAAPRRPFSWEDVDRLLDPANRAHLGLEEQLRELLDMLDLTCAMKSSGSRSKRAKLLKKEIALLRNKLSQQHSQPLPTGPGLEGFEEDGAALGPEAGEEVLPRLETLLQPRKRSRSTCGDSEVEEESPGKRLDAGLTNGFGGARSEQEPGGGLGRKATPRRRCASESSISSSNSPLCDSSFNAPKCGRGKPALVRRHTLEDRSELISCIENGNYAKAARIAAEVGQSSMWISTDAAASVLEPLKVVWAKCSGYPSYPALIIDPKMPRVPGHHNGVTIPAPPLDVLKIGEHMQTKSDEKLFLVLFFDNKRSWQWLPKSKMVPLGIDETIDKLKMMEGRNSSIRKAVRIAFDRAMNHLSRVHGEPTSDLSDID
# Sequence of CREB-binding protein (Homo sapiens) (Q92793 2-2442 limits assumed): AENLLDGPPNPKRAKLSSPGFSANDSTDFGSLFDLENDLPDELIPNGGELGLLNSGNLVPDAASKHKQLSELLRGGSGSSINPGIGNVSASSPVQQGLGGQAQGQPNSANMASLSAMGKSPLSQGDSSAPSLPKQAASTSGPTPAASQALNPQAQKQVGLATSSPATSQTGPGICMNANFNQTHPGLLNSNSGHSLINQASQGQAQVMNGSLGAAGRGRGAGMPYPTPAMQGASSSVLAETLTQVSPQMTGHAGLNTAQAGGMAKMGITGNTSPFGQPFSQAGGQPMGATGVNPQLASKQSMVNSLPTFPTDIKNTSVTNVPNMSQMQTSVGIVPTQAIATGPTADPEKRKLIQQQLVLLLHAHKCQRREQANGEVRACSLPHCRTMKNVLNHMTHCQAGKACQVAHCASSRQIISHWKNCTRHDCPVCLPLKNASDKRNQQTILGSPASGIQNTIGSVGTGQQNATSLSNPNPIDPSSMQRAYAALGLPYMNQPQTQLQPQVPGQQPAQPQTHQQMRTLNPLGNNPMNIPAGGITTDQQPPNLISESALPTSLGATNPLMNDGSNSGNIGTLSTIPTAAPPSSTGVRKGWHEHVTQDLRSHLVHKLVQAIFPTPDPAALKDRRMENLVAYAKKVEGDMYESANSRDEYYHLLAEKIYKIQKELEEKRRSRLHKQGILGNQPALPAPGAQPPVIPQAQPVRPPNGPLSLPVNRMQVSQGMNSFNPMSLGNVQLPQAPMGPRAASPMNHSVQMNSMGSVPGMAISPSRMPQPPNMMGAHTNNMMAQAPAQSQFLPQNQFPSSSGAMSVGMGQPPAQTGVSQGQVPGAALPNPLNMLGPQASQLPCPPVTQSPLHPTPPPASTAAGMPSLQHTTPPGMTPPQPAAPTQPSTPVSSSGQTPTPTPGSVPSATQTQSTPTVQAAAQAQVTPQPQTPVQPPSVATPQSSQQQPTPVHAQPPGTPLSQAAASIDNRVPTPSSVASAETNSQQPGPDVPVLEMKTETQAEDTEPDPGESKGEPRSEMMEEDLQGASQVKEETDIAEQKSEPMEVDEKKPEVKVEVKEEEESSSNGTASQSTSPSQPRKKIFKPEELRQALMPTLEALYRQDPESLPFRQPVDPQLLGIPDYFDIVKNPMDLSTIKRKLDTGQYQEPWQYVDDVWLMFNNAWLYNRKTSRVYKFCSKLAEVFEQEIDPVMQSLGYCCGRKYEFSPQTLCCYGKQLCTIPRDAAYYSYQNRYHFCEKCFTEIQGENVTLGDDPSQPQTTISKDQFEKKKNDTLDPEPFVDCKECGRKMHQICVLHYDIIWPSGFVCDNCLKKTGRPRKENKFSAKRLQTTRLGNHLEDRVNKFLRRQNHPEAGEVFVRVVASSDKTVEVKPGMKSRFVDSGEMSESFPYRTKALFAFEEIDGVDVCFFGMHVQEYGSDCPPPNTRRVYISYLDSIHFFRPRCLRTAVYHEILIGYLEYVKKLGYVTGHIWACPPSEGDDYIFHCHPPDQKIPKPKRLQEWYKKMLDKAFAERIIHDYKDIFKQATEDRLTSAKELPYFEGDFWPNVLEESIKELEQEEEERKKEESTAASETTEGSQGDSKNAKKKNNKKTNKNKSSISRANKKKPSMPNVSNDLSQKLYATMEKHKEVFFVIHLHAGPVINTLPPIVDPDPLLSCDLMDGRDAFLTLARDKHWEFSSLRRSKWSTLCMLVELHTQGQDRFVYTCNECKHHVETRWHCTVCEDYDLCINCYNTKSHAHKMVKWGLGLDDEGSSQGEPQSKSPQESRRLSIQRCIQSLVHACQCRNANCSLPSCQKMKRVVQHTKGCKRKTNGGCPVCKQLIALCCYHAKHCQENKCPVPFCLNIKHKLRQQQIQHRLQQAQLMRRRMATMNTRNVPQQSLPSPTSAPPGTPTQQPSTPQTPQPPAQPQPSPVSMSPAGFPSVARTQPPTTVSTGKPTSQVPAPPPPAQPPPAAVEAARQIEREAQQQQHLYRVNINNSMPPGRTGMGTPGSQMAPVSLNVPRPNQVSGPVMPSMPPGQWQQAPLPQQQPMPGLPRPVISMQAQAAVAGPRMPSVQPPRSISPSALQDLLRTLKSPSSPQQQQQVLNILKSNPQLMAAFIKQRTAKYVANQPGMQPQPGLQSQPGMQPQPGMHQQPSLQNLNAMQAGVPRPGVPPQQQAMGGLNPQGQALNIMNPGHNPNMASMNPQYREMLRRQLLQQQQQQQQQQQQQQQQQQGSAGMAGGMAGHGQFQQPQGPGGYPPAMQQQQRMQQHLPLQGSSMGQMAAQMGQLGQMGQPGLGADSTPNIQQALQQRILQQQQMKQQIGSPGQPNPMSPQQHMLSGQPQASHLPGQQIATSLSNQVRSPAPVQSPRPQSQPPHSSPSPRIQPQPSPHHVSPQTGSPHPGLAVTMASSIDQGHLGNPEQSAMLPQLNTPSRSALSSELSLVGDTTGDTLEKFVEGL
# Sequence of Bromodomain-containing protein 9 (Homo sapiens) (Q9H8M2 whole entry, the tested form may be a part): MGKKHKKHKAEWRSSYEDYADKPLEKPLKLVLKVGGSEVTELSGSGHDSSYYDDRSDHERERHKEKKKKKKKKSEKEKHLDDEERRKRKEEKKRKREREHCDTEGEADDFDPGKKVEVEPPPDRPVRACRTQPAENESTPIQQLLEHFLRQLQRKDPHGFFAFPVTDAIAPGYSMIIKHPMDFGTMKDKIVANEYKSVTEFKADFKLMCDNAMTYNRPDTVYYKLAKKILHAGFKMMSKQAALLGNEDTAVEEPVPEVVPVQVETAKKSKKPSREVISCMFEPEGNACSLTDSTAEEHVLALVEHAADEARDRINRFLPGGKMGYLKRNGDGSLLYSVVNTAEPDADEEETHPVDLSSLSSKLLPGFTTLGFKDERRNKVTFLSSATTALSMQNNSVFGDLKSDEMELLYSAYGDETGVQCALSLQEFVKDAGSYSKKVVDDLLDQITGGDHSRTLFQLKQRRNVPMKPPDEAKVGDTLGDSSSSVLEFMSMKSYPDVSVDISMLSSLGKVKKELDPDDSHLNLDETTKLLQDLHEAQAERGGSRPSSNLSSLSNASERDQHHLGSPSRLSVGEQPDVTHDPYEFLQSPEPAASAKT
smiles,measurement,setting,value
Cc1nnc2c(Nc3cccc(CNC(=O)C(C)C)c3)nc3ccccc3n12,Activity,[1],4%
same,Activity,[2],5%
same,Activity,[3],96%
same,Activity,[4],100%
same,Activity,[5],11%
same,Activity,[6],89%
same,Activity,[7],88%
same,Activity,[8],5%
same,Activity,[9],61%
same,Activity,[10],87%
same,Activity,[11],8%
same,Activity,[12],89%
same,Activity,[13],4%
same,Activity,[14],36%
same,Activity,[15],100%
same,Activity,[16],87%
same,Activity,[17],2%
same,Activity,[18],19%
same,Activity,[19],85%
same,Activity,[20],17%
same,Activity,[21],81%
same,t1/2,Rattus norvegicus,3 h
same,Activity,[22],2%
same,Activity,[23],88%
same,Activity,[24],6%
same,IC50,[25],2.5 µM
same,Activity,[26],100%
same,remaining at 0.5 h,[27],92%
same,Activity,[28],100%

# From ChEMBL document CHEMBL4043246, “Discovery of novel [1,2,4]triazolo[4,3-a]quinoxaline aminophenyl derivatives as BET inhibitors for cancer treatment” (Bioorg Med Chem Lett, 2017)
